Measurements: ChEMBL document CHEMBL4316593 (Eur J Med Chem, 2019)

What was measured:
[1] = tested on: LN-229; assay: Cytotoxicity against human LN229 cells assessed as reduction in cell proliferation measured after 48 hrs by trypan blue dye-based cell counting analysis; conditions: LN-229, 48 h
[2] = tested on: U-87 MG; assay: Cell cycle arrest in human U87 cells assessed as change in MYC gene expression at cytotoxic IC50 measured after 48 hrs […] relative to control; type: functional, U-87MG ATCC
Summary of the method: (§1)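 U87 expression profiling. Cells incubated 48hrs at 37°C, 5% CO₂ with the IC₅₀ concentration, alongside a cisplatin and an untreated control, in triplicate. RNA was isolated by one common protocol and profiled. DEGs were called with DESeq2 (q < 0.05, fold change > 1.5) and expressed as fold change versus untreated.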

[3] = tested on: U-87 MG; assay: Cell cycle arrest in human U87 cells assessed as change in ESPL1 gene expression at cytotoxic IC50 measured after 48 hrs […] relative to control; type: functional, U-87MG ATCC; summary of the method: as §1
[4] = tested on: U-87 MG; assay: Induction of DNA damage in human U87 cells assessed as change in BAX gene expression at cytotoxic IC50 measured after 48 hrs […] relative to control; type: functional, U-87MG ATCC; summary of the method: as §1
[5] = tested on: U-87 MG; assay: Induction of DNA damage in human U87 cells assessed as change in FANCI gene expression at cytotoxic IC50 measured after 48 hrs […] relative to control; type: functional, U-87MG ATCC; summary of the method: as §1
[6] = tested on: U-87 MG; assay: Induction of apoptosis in human U87 cells assessed as apoptotic cells at cytotoxic IC50 measured after 48 hrs by Annexin V-FITC/propidium iodide staining based flow cytometry (reference value: 22.4%); type: functional, U-87MG ATCC
[7] = tested on: U-87 MG; assay: Induction of apoptosis in human U87 cells assessed as change in GADD45B gene expression at cytotoxic IC50 measured after 48 hrs […] relative to control; type: functional, U-87MG ATCC
Summary of the method: (§2)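 U87 cells grown in MEM with 10% FBS at 37°C, 5% CO2. Cells exposed to IC50 of test compound for 48 hrs, alongside untreated and cisplatin controls, each condition in triplicate. RNA isolated and profiled; differential expression called with DESeq2 (q-value < 0.05, fold change > 1.5), fold change versus untreated.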

[8] = tested on: U-87 MG; assay: Induction of apoptosis in human U87 cells assessed as change in GADD45A gene expression at cytotoxic IC50 measured after 48 hrs […] relative to control; type: functional, U-87MG ATCC; summary of the method: as §2
[9] = tested on: U-87 MG; assay: Induction of apoptosis in human U87 cells assessed as change in BCL2L1 gene expression at cytotoxic IC50 measured after 48 hrs […] relative to control; type: functional, U-87MG ATCC; summary of the method: as §2
[10] = Inhibition of RTK/PI3K/AKT/mTOR signaling in human U87 cells assessed as down regulation of NAAA gene expression at cytotoxic IC50 measured after 48 hrs relative to control; type: cell-based; conditions: U-87MG ATCC
Summary of the method: (§3)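 Cells were exposed for 48hrs at 37°C in humidified 5% CO₂ to the compound at its previously determined IC₅₀, with Cisplatin at its IC₅₀ and an untreated negative control alongside. Each condition was run in triplicate. RNA was isolated from all samples by the same protocol. Genes were called differentially expressed by DESeq2 at q-value < 0.05 and fold change > 1.5.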

[11] = Inhibition of RTK/PI3K/AKT/mTOR signaling in human U87 cells assessed as down regulation of ATP6V0D1 gene expression at cytotoxic IC50 measured after 48 hrs relative to control; type: cell-based; conditions: U-87MG ATCC; summary of the method: as §2
[12] = Inhibition of RTK/PI3K/AKT/mTOR signaling in human U87 cells assessed as down regulation of MAFF gene expression at cytotoxic IC50 measured after 48 hrs relative to control; type: cell-based; conditions: U-87MG ATCC; summary of the method: as §3
[13] = Inhibition of RTK/PI3K/AKT/mTOR signaling in human U87 cells assessed as down regulation of EIF1B gene expression at cytotoxic IC50 measured after 48 hrs relative to control; type: cell-based; conditions: U-87MG ATCC; summary of the method: as §2
[14] = Inhibition of RTK/PI3K/AKT/mTOR signaling in human U87 cells assessed as down regulation of BRMS1 gene expression at cytotoxic IC50 measured after 48 hrs relative to control; type: cell-based; conditions: U-87MG ATCC; summary of the method: as §2
[15] = Inhibition of RTK/PI3K/AKT/mTOR signaling in human U87 cells assessed as down regulation of ZMAT2 gene expression at cytotoxic IC50 measured after 48 hrs relative to control; type: cell-based; conditions: U-87MG ATCC; summary of the method: as §3
[16] = Inhibition of RTK/PI3K/AKT/mTOR signaling in human U87 cells assessed as down regulation of SAFB2 gene expression at cytotoxic IC50 measured after 48 hrs relative to control; type: cell-based; conditions: U-87MG ATCC; summary of the method: as §3
[17] = Inhibition of RTK/PI3K/AKT/mTOR signaling in human U87 cells assessed as down regulation of SIDT2 gene expression at cytotoxic IC50 measured after 48 hrs relative to control; type: cell-based; conditions: U-87MG ATCC; summary of the method: as §3
[18] = Inhibition of RTK/PI3K/AKT/mTOR signaling in human U87 cells assessed as down regulation of COG1 gene expression at cytotoxic IC50 measured after 48 hrs relative to control; type: cell-based; conditions: U-87MG ATCC; summary of the method: as §2
[19] = Inhibition of RTK/PI3K/AKT/mTOR signaling in human U87 cells assessed as down regulation of SOD2 gene expression at cytotoxic IC50 measured after 48 hrs relative to control; type: cell-based; conditions: U-87MG ATCC; summary of the method: as §3
[20] = Inhibition of RTK/PI3K/AKT/mTOR signaling in human U87 cells assessed as down regulation of PTGES3 gene expression at cytotoxic IC50 measured after 48 hrs relative to control; type: cell-based; conditions: U-87MG ATCC; summary of the method: as §3
[21] = Inhibition of RTK/PI3K/AKT/mTOR signaling in human U87 cells assessed as up regulation of STC2 gene expression at cytotoxic IC50 measured after 48 hrs relative to control; type: cell-based; conditions: U-87MG ATCC
[22] = Inhibition of RTK/PI3K/AKT/mTOR signaling in human U87 cells assessed as up regulation of CPLX1 gene expression at cytotoxic IC50 measured after 48 hrs relative to control; type: cell-based; conditions: U-87MG ATCC; summary of the method: as §3
[23] = Inhibition of RTK/PI3K/AKT/mTOR signaling in human U87 cells assessed as up regulation of Rab acceptor 1 gene expression at cytotoxic IC50 measured after 48 hrs relative to control; type: cell-based; conditions: U-87MG ATCC
Summary of the method: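 U87 cells were exposed for 48 hrs at 37°C under 5% CO₂, with cisplatin and untreated controls, all in triplicate. RNA was isolated by the same protocol for every sample and expression profiled from mapped reads. Differential expression against untreated cells was called in DESeq2 (q-value < 0.05, fold change > 1.5).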

[24] = Inhibition of RTK/PI3K/AKT/mTOR signaling in human U87 cells assessed as up regulation of melanoma inhibitory activity 2 gene expression at cytotoxic IC50 measured after 48 hrs relative to control; type: cell-based; conditions: U-87MG ATCC
[25] = Inhibition of RTK/PI3K/AKT/mTOR signaling in human U87 cells assessed as up regulation of ral guanine nucleotide dissociation stimulator gene expression at cytotoxic IC50 measured after 48 hrs relative to control; type: cell-based; conditions: U-87MG ATCC
[26] = Inhibition of RTK/PI3K/AKT/mTOR signaling in human U87 cells assessed as up regulation of ubiquitin-fold modifier conjugating enzyme 1 gene expression at cytotoxic IC50 measured after 48 hrs relative to control; type: cell-based; conditions: U-87MG ATCC
[27] = Inhibition of RTK/PI3K/AKT/mTOR signaling in human U87 cells assessed as up regulation of KDM5B gene expression at cytotoxic IC50 measured after 48 hrs relative to control; type: cell-based; conditions: U-87MG ATCC; summary of the method: as §3
[28] = Inhibition of RTK/PI3K/AKT/mTOR signaling in human U87 cells assessed as up regulation of TOMM22 gene expression at cytotoxic IC50 measured after 48 hrs relative to control; type: cell-based; conditions: U-87MG ATCC

Compound: CC(=O)C(=NNc1ccccc1C#N)C(C)=O
- IC50 [1]: 87 µM
- fold change (FC) [2]: -1.478
- fold change (FC) [3]: 2.307
- fold change (FC) [4]: 2.512
- fold change (FC) [5]: 1.708
- Activity [6]: 68.7%
- log2FC [7]: -2.899
- log2FC [8]: -0.9679
- log2FC [9]: 0.9994
- log2FC [10]: -1.57
- log2FC [11]: -1.21
- log2FC [12]: -1.1
- log2FC [13]: -0.906
- log2FC [14]: -0.813
- log2FC [15]: -0.716
- log2FC [16]: -0.69
- log2FC [17]: -0.671
- log2FC [18]: -0.632
- log2FC [19]: -0.617
- log2FC [20]: -0.422
- log2FC [21]: 3.02
- log2FC [22]: 1.75
- log2FC [23]: 0.839
- log2FC [24]: 0.695
- log2FC [25]: 0.685
- log2FC [26]: 0.669
- log2FC [27]: 0.553
- log2FC [28]: 0.475
